Assay results as given in paper PMC6830765 (Innate Immunity, 2017).

Tests used:
MTT assay, SVG = assay type: cell-based, human; conditions: human, SVG astrocyte cells
How it was run: (§1)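 MTT (thiazolyl blue tetrazolium bromide) assay on LPS-inflamed CHME3 or SVG cells, fourth passage. […] Read-out is percent viable cells, plus a growth-inhibitory IC50 (concentration halving cell growth) for each cell line.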

[1] = system: astrocyte (SVG) cell-line; assay: MTT assay, SVG; assay type: cell-based, human; conditions: Homo sapiens, Astrocyte, read-out: IC50, half concentration of druggable compound to inhibit cell growth
How it was run: as §1

IFN-γ [2] = assay: IFN-γ ELISA, LPS-treated SVG; assay type: cell-based, human; conditions: selected dose
How it was run: (§2)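 Human microglia (CHME3) and astrocyte (SVG) lines at fourth passage, inflamed with LPS. […] IL-12 or IFN-γ released into the extracellular medium was quantified with human ELISA kits 12 and 24 h after drug treatment. Controls were inflamed untreated cells and market-drug (Disprin)-treated cells.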

IL-12 [3] = assay: IL-12 ELISA, LPS-treated CHME3; assay type: cell-based, human; conditions: selected dose
How it was run: as §2

IL-12 [4] = assay: IL-12 ELISA, LPS-treated SVG; assay type: cell-based, human; conditions: selected dose
How it was run: as §2

human microglia (CHME3) = assay: MTT assay, CHME3; assay type: cell-based; conditions: Homo sapiens, Microglia, read-out: IC50, half concentration of druggable compound to inhibit cell growth
How it was run: as §1

MTT assay, CHME3 = assay type: cell-based, human; conditions: human, CHME3 microglia cells
How it was run: as §1

IFN-γ [5] = assay: IFN-γ ELISA, LPS-treated CHME3; assay type: cell-based, human; conditions: selected dose
How it was run: as §2

O=C(/C=C/C=C/c1ccc2c(c1)OCO2)N(CCCO[N+](=O)[O-])c1ccc(CO)cc1 [PA-3′k, 3-((2 E,4 E)-5-(benzo[d][1,3]dioxol-5-yl)-N-(4-(hydroxymethyl)phenyl)penta-2,4-dienamido)propyl nitrate]
viability at 24 h (MTT assay, SVG): 89.1 ± 1.96%
IC50 [1]: 0.0679 µg/mL
IFN-γ quantification (IFN-γ [2]; 12 h after drug treatment): 42.57 ± 3.58
IFN-γ quantification (IFN-γ [2]; 24 h after drug treatment): 55.81 ± 2.89
IL-12 quantification (IL-12 [3]; 12 h after drug treatment): 81.68 ± 4.00
IL-12 quantification (IL-12 [3]; 24 h after drug treatment): 101.88 ± 5.22
IL-12 quantification (IL-12 [4]; 12 h after drug treatment): 88.11 ± 2.80
IL-12 quantification (IL-12 [4]; 24 h after drug treatment): 96.37 ± 2.95
IC50 (human microglia (CHME3)): 0.0678 µg/mL
viability at 24 h (MTT assay, CHME3): 86.1 ± 2.57%
IFN-γ quantification (IFN-γ [5]; 12 h after drug treatment): 46.35 ± 3.58
IFN-γ quantification (IFN-γ [5]; 24 h after drug treatment): 54.86 ± 3.41
